Common to all, as to assay type: functional
One test deals with LNCaP. In words: Antiproliferative activity against human LNCAP cells assessed as reduction in cell growth incubated for 96 hrs by propidium iodide based 2D monolayer assay. In outline:
(§1)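 After 24 h recovery, compound in medium or medium alone (control wells) was added at 10 half-log concentrations from 0.0032 to 100 µM, in triplicate, with at most 0.3% DMSO. After 96 h, wells were PBS-washed, stained with 7 µg/ml PI and 0.1% Triton X-100, and fluorescence read at 530/620 nm. IC50 came from a 4-parameter fit, geometric mean.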

A further test has as its system DU-145. In words: Antiproliferative activity against human DU145 cells assessed as reduction in cell growth incubated for 96 hrs by propidium iodide based 2D monolayer assay. As to conditions: DU-145, 96 h. The method, boiled down: as §1
The test system of a further test is CWR22R. The test can be described thus: Antiproliferative activity against human 22Rv1 cells assessed as reduction in cell growth incubated for 96 hrs by propidium iodide based 2D monolayer assay. The note with it: 22Rv1, 96 h. The method, boiled down: as §1
Another test deals with VCaP. In words: Antiproliferative activity against human VCaP cells assessed as reduction in cell growth incubated for 96 hrs by propidium iodide based 2D monolayer assay. The method, boiled down: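 VCaP cells in RPMI 1640 with 10% FCS at 37 °C, 5% CO2, seeded 4,000–20,000 cells/well and left 24 h before dosing. Compounds from DMSO stocks were diluted in half-log steps in medium, 10 concentrations 0.0032–100 μM, triplicate wells, max 0.3% DMSO. After 96 h, cells were washed, stained with 7 μg/ml propidium iodide plus 0.1% Triton X-100 for 1–2 h at room temperature, and fluorescence read at ex 530/em 620 nm.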

Take `CC(O)(COc1ccc(C#N)cc1)C(=O)Nc1cccc(S(F)(F)(F)(F)F)c1` (racemic): the IC50 in the test on LNCaP stood at 30 µM; in the test with DU-145 it was 42.6 µM; with CWR22R, 32.5 µM; in the test on VCaP it was 26.6 µM.
In the same order, the values of `CC(O)(COc1cccc(OC(F)(F)F)c1)C(=O)Nc1ccc(S(F)(F)(F)(F)F)cc1` (racemic) are 11 µM, 18.4 µM, 17.3 µM and 18.3 µM.
On to `CC(O)(COc1cccc(OC(F)(F)F)c1)C(=O)Nc1cccc(S(F)(F)(F)(F)F)c1` (racemic), for which the IC50 with LNCaP came out at 15.2 µM; in the test on DU-145, 30.1 µM; with CWR22R, 18.8 µM; in the test on VCaP, 28.6 µM.
`CC(O)(CS(=O)(=O)c1ccc(S(F)(F)(F)(F)F)cc1)C(=O)Nc1ccc(C#N)cc1C(F)(F)F` (racemic): the IC50 in the test with LNCaP turned out to be 17.8 µM; with DU-145 it was 25.6 µM; with CWR22R it was 19.4 µM; with VCaP, 43 µM.
The like results for `CC(O)(COc1ccc(S(F)(F)(F)(F)F)cc1)C(=O)Nc1ccc(C#N)cc1C(F)(F)F` (racemic) were, in that order, 12.3 µM, 16 µM, 14.7 µM and 25.5 µM.
For the compound `CC(O)(CSc1ccc(OC(F)(F)F)cc1)C(=O)Nc1cccc(S(F)(F)(F)(F)F)c1` (racemic), the IC50 in the test with LNCaP was 10.3 µM; with DU-145, 24.7 µM; in the test with CWR22R, 17 µM; in the test on VCaP, 28.5 µM.
In the same order, the values of `CC(O)(COc1ccc(C#N)c(F)c1)C(=O)Nc1cccc(S(F)(F)(F)(F)F)c1` (racemic) are 83.7 µM, 74.8 µM, 63.4 µM and 91.9 µM.
The like results for `CC(O)(CSc1ccccc1OC(F)(F)F)C(=O)Nc1cccc(S(F)(F)(F)(F)F)c1` (racemic) were, in that order, 10 µM, 17.5 µM, 13.9 µM and 12.6 µM.
In the same order, the values of `CC(O)(COc1ccc(S(F)(F)(F)(F)F)cc1)C(=O)Nc1ccc(S(F)(F)(F)(F)F)cc1` (racemic) are 9.8 µM, 24.9 µM, 13 µM and 9.3 µM.
With `CC(O)(COc1ccc(S(F)(F)(F)(F)F)cc1)C(=O)Nc1ccc([N+](=O)[O-])c(C(F)(F)F)c1` (racemic), the IC50 came to 100 µM in the test on LNCaP, 21.2 µM in the test on DU-145, 14.1 µM in the test with CWR22R and 100 µM in the test with VCaP.
Turning to `CC(O)(COc1ccc(S(F)(F)(F)(F)F)cc1)C(=O)Nc1ccc([N+](=O)[O-])cc1C(F)(F)F` (racemic), the IC50 with LNCaP is 14.8 µM; in the test on DU-145 it was 15.4 µM; in the test with CWR22R, 17.1 µM; with VCaP, 26.1 µM.
In the same order, the values of `CC(O)(COc1ccc(C#N)cc1C(F)(F)F)C(=O)Nc1cccc(S(F)(F)(F)(F)F)c1` (racemic) are 16.4 µM, 22.8 µM, 18.3 µM and 30.6 µM.
In the same order, the values of `CC(O)(COc1cccc(S(F)(F)(F)(F)F)c1)C(=O)Nc1ccc([N+](=O)[O-])cc1C(F)(F)F` (racemic) are 12.1 µM, 18 µM, 15.5 µM and 20.3 µM.
The like results for `CC(O)(COc1ccc(OC(F)(F)F)cc1)C(=O)Nc1ccc(S(F)(F)(F)(F)F)cc1` (racemic) were, in that order, 18.6 µM, 24.8 µM, 27.9 µM and 12.8 µM.
For the compound `CC(O)(COc1ccc(S(F)(F)(F)(F)F)cc1)C(=O)Nc1ccc(C#N)c(C(F)(F)F)c1` (racemic), the IC50 was determined as 11.5 µM with LNCaP, 25.5 µM in the test on DU-145, 28.2 µM with CWR22R and 30.1 µM in the test with VCaP.
In the same order, the values of `CC(O)(COc1cccc(C(F)(F)F)c1)C(=O)Nc1cccc(S(F)(F)(F)(F)F)c1` (racemic) are 28.8 µM, 31.7 µM, 28.9 µM and 22.5 µM.
The like results for `CC(O)(COc1cccc(S(F)(F)(F)(F)F)c1)C(=O)Nc1ccc(S(F)(F)(F)(F)F)cc1` (racemic) were, in that order, 12 µM, 29.6 µM, 17.6 µM and 11.4 µM.
In the same order, the values of `CC(O)(CS(=O)(=O)c1ccc(S(F)(F)(F)(F)F)cc1)C(=O)Nc1ccc([N+](=O)[O-])c(C(F)(F)F)c1` (racemic) are 10 µM, 17.7 µM, 14.7 µM and 19.2 µM.
`CC(O)(COc1ccc(S(F)(F)(F)(F)F)cc1)C(=O)Nc1cccc(S(F)(F)(F)(F)F)c1` (racemic): the IC50 in the test with LNCaP is 8 µM; in the test on DU-145, 12.8 µM; in the test with CWR22R, 10.2 µM; with VCaP it was 8 µM.
As for `CC(O)(COc1ccccc1OC(F)(F)F)C(=O)Nc1ccc(S(F)(F)(F)(F)F)cc1` (racemic), the IC50 in the test with LNCaP turned out to be 8.9 µM; in the test with DU-145 it was 16.8 µM; in the test with CWR22R, 7.3 µM; in the test with VCaP, 9.7 µM.
In the same order, the values of `CC(O)(CS(=O)(=O)c1cccc(S(F)(F)(F)(F)F)c1)C(=O)Nc1ccc([N+](=O)[O-])c(C(F)(F)F)c1` (racemic) are 13.8 µM, 17.2 µM, 14.8 µM and 24.6 µM.
The like results for `CC(O)(COc1ccc(C#N)cc1)C(=O)Nc1ccc(S(F)(F)(F)(F)F)cc1` (racemic) were, in that order, 100 µM, 32.2 µM, 26.1 µM and 100 µM.
In the same order, the values of `CC(O)(COc1cccc(S(F)(F)(F)(F)F)c1)C(=O)Nc1ccc(C#N)c(C(F)(F)F)c1` (racemic) are 9.8 µM, 16 µM, 10.7 µM and 8 µM.
Turning to `CC(O)(COc1ccccc1C(F)(F)F)C(=O)Nc1cccc(S(F)(F)(F)(F)F)c1` (racemic), the IC50 was 26.3 µM in the test with LNCaP, 52.2 µM in the test on DU-145, 34.9 µM in the test with CWR22R and 36.7 µM in the test with VCaP.
On to `CC(O)(COc1cccc(C(F)(F)F)c1)C(=O)Nc1ccc(S(F)(F)(F)(F)F)cc1` (racemic), for which the IC50 was found to be 24.7 µM with LNCaP, 21.9 µM with DU-145, 14.6 µM with CWR22R and 24.7 µM in the test with VCaP.
With `CC(O)(CSc1cccc(OC(F)(F)F)c1)C(=O)Nc1cccc(S(F)(F)(F)(F)F)c1` (racemic), the IC50 with LNCaP worked out at 10.9 µM; with DU-145, 25 µM; in the test on CWR22R, 18.7 µM; in the test on VCaP, 17.5 µM.
In the same order, the values of `CC(O)(COc1ccc(OC(F)(F)F)cc1)C(=O)Nc1cccc(S(F)(F)(F)(F)F)c1` (racemic) are 12.7 µM, 19.1 µM, 12.9 µM and 20.2 µM.
The like results for `CC(O)(COc1ccc(C(F)(F)F)cc1)C(=O)Nc1cccc(S(F)(F)(F)(F)F)c1` (racemic) were, in that order, 9.6 µM, 13.6 µM, 3.6 µM and 13.3 µM.
In the same order, the values of `CC(O)(COc1cccc(S(F)(F)(F)(F)F)c1)C(=O)Nc1ccc(C(F)(F)F)cc1` (racemic) are 12.8 µM, 21 µM, 15.8 µM and 23.8 µM.
Take `CC(O)(COc1ccc(C#N)c(F)c1)C(=O)Nc1ccc(S(F)(F)(F)(F)F)cc1` (racemic): the IC50 in the test with LNCaP came out at 100 µM; with DU-145, 30.4 µM; in the test on CWR22R, 24.3 µM; in the test on VCaP it was 100 µM.
In the case of `CC(O)(COc1ccc(S(F)(F)(F)(F)F)cc1)C(=O)Nc1ccc(C(F)(F)F)cc1` (racemic), the IC50 with LNCaP amounted to 11.7 µM; in the test with DU-145, 27.4 µM; with CWR22R it was 12.9 µM; in the test with VCaP it was 14.7 µM.
`CC(O)(COc1cccc(S(F)(F)(F)(F)F)c1)C(=O)Nc1cccc(S(F)(F)(F)(F)F)c1` (racemic): the IC50 came out at 10.9 µM in the test on LNCaP, 30.7 µM in the test with DU-145, 27.3 µM in the test on CWR22R and 26.7 µM in the test on VCaP.
In the case of `CC(O)(COc1cccc(S(F)(F)(F)(F)F)c1)C(=O)Nc1ccc(C#N)cc1C(F)(F)F` (racemic), the IC50 with LNCaP was 9.9 µM; in the test on DU-145 it was 16.3 µM; in the test with CWR22R, 11.6 µM; in the test on VCaP, 10.3 µM.
The like results for `CC(O)(COc1ccccc1OC(F)(F)F)C(=O)Nc1cccc(S(F)(F)(F)(F)F)c1` (racemic) were, in that order, 16.1 µM, 38.1 µM, 30 µM and 27.7 µM.
In the same order, the values of `CC(O)(COc1ccc(C#N)cc1C(F)(F)F)C(=O)Nc1ccc(S(F)(F)(F)(F)F)cc1` (racemic) are 100 µM, 21.2 µM, 13.8 µM and 100 µM.
The like results for `CC(O)(CS(=O)(=O)c1cccc(S(F)(F)(F)(F)F)c1)C(=O)Nc1ccc(C#N)cc1C(F)(F)F` (racemic) were, in that order, 12.9 µM, 22.1 µM, 14.3 µM and 20.8 µM.

The term IC50 denotes the concentration that inhibits the measured activity by half.
